As usually defined, the viability is a read-out of living cells in per cent, often relative to untreated cells.

Unmarked numbers belong to inactive results. Active and inactive are the calls of the source.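 The calls were made as follows, unless noted: active = viability at or under a set limit in both replicates, limit being median viability minus 3 SD (cut at about 48% in these data, passing the limit was not always enough); inconclusive = at or under the limit in just one replicate; inactive = at or above the limit in both replicates.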

One assay in a line: HUVEC growth inhibition – cell-based, human, primary screen (AID 575;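 active = viability at or below 30% in both replicate assays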;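 also: 100% = median of untreated cell wells with 0.1% DMSO on each plate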). To be noted: HUVEC proliferation, CellTiter-Glo luminescence, 72 h; at 10 µM; stronger effect = lower value. An outline of the steps: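 Material: primary human umbilical vein endothelial cells / Schedule: 72 h exposure, 37 °C, 5% CO2, 30 min RT equilibration / Signal: ATP-based CellTiter-Glo luminescent read / Read-out basis: percent of median DMSO-control luminescence / Control set: 32 DMSO-only cell-control wells (high), 32 MePR drug-control wells (low) per plate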
Consider `CCn1c(SCC(=O)Nc2cccc(C)c2)nc2c(c1=O)SC(C)C2` (stereo not given), for which the viability is 99%.
The same measure, in the same setting: to `COc1cccc(C2CC(c3ccc(C)cc3)n3nc(N)nc3N2)c1` (stereo not given) belongs 95.3%.
Same read-out and setting: under `Cc1cc(C)cc(N(CC(=O)Nc2cccc(C)n2)S(=O)(=O)c2c(C)noc2C)c1` stands 92.3%; under `Cc1noc(C)c1S(=O)(=O)N1CCN(Cc2ccc3c(c2)OCO3)CC1`, 96.7%.
Same read-out and setting: under `Cn1c(C(=O)NCCCN2CCCCCC2)cc2c(=O)n(C)c3ccccc3c21` stands 91.2%; under `CS(=O)(=O)N(Cc1ccco1)CC(O)Cn1c2ccccc2c2ccccc21` (stereo not given), 76.8%; under `CC(=O)Nc1ccc(S(=O)(=O)Nc2nc3c(s2)CCCC3)cc1`, 106%.
Consider `CCOC(=O)C(CC)Sc1ncnc2nc[nH]c12` (stereo not given), for which the viability was 103%.
For the molecule `COc1cc2c(cc1OC)-c1nnc(C)n1C1(CCCC1)C2`, the viability was 114%.
`Nc1nc2n(n1)C(c1cccc(Br)c1)CC(c1ccccc1)N2` (stereo not given): the viability is 82%.

A further assay is described as follows: growth inhibitors of H69AR lung tumor, primary screen, human, duplicate replicates (AID 580).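 Also: 100% = mean luminescence of untreated wells and 0% = no signal.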 To be noted: H69AR lung tumor cells viability, ATP luminescence, 72 h; at 10 µM; stronger effect = lower value.
Take `COc1ccc(C(=O)NCc2nnc(SC)n2C2CCCCC2)cc1`: the viability is 92%.
On the same count and under the same terms, under `Oc1ccc(Cl)cc1-c1cc(-c2ccccc2)n[nH]1` stands 6.37% (active); under `O=C(CCCn1c(=O)c2sccc2n(Cc2cc(=O)n3ccccc3n2)c1=O)NCc1ccco1`, 77%.
Same read-out and setting: to `COC(=O)c1cn(NC(=O)C2CCCO2)c(=O)c2ccccc12` (stereo not given) belongs 96.6%.
Still for that read-out and setting: to `CCN(CC)CCCNC(=O)c1cn(C)c2ccc(S(=O)(=O)N(C)C)cc2c1=O` belongs 99.4%; to `Cc1nnc(SCCn2c(N3CCC(Cc4ccccc4)CC3)nc3c2c(=O)[nH]c(=O)n3C)s1`, 79.4%.
In the case of `O=C(C(Cc1ccccc1)n1cccc1)N1CCCCCC1` (stereo not given), the viability was 95.6%.
As to `O=C(Cn1nc(Cc2ccncc2)c2ccccc2c1=O)N1CCN(C(=O)c2ccco2)CC1`, the viability was 86%.
On to `COc1ccc(-c2nc(CS(=O)CC(=O)NCc3ccccn3)c(C)o2)cc1` (stereo not given), for which the viability is 92.9%.
Take `CCn1c(SCC(=O)Nc2ccc(Cl)cc2)nnc1C1CC1`: the viability is 74.7%.
As for `CCOC(=O)CN(C(=O)c1ccccc1)c1ccccc1C`, the viability is 109%.
On the same count and under the same terms, to `COC(=O)Cc1cc(=O)[nH]c(Nc2nc3ccccc3o2)n1` belongs 78.3%; to `COc1ccc(C2CC(c3cccc(C)c3)n3ncnc3N2)cc1` (stereo not given), 91.4%; to `CC1CCCCN1CCNC(=O)C1CCN(S(=O)(=O)c2cccc3cccnc23)CC1` (stereo not given), 100%.
Still for that read-out and setting: under `CCCCSc1nc(CCC)cc(=O)[nH]1` stands 88.2%; under `CC1(C)CC(=O)C2=C(C1)NC(=O)CC2c1ccc(N(CCC#N)CCC#N)cc1` (stereo not given), 110%.
Still for that read-out and setting: under `Cc1cccc(OCC(=O)N2CCN(C(=O)Cc3ccccc3)CC2)c1` stands 97.3%; under `O=C1CC(c2cccnc2)c2cc3c(cc2N1)OCO3` (stereo not given), 104%.
Turning to `CCc1nn(CC(=O)NCCCN2CCc3ccccc3C2)c(=O)c2cc3sccc3n12`, the viability is 77.5%.
Consider `Cc1ccc(-c2nc3cc(NC(=O)C(C)C)ccc3o2)cc1`, for which the viability was 82.4%.
As for `CC(CC(=O)NC1CCSC1=O)c1ccccc1` (stereo not given), the viability was 113%.
For `COc1ccc(C2CC(c3ccc(OC)cc3)n3nc(N)nc3N2)cc1` (stereo not given), the viability is 82.2%.
With `COC(=O)COc1cccc(NC(=O)COc2ccccc2)c1`, the viability is 96.5%.
Consider `COc1ccc(OCCSc2nc3ccccc3n2CC(=O)O)cc1`, for which the viability was 97.8%.
The same measure, in the same setting: to `Cc1cccnc1-n1c(CCN2C(=O)c3ccccc3C2=O)nc2ccccc2c1=O` belongs 95.1%; to `CC(=O)N(c1ccc(Br)cc1)C1C=CS(=O)(=O)C1` (stereo not given), 88.8%.
The same measure, in the same setting: under `Cc1ccccc1Cn1cc(/C=N/n2cnnc2)c2ccccc21` stands 95.4%; under `CCOC(=O)N1CCN(c2cc(=O)n(-c3ccccc3Cl)c(=O)[nH]2)CC1`, 86.9%.
Turning to `CCCCN(C)Cc1c(O)ccc2c(-c3ccccc3)cc(=O)oc12`, the viability is 96.7%.
Regarding `CCCCn1c(CN2CCN(c3ccc(F)cc3)CC2)nc2c1c(=O)n(C)c(=O)n2C`, the viability was 95.5%.
Same read-out and setting: under `CCn1c(SCC(=O)Nc2cccc(C)c2)nc2c(c1=O)SC(C)C2` (stereo not given) stands 76.7%; under `COc1cccc(C2CC(c3ccc(C)cc3)n3nc(N)nc3N2)c1` (stereo not given), 98.2%.
Turning to `Cc1cc(C)cc(N(CC(=O)Nc2cccc(C)n2)S(=O)(=O)c2c(C)noc2C)c1`, the viability was 85.6%.
Still for that read-out and setting: to `Cc1noc(C)c1S(=O)(=O)N1CCN(Cc2ccc3c(c2)OCO3)CC1` belongs 95.4%.
On the same count and under the same terms, under `Cn1c(C(=O)NCCCN2CCCCCC2)cc2c(=O)n(C)c3ccccc3c21` stands 87.2%; under `CS(=O)(=O)N(Cc1ccco1)CC(O)Cn1c2ccccc2c2ccccc21` (stereo not given), 80.5%.
Regarding `CC(=O)Nc1ccc(S(=O)(=O)Nc2nc3c(s2)CCCC3)cc1`, the viability is 99.5%.
The same measure, in the same setting: to `CCOC(=O)C(CC)Sc1ncnc2nc[nH]c12` (stereo not given) belongs 101%.
As for `COc1cc2c(cc1OC)-c1nnc(C)n1C1(CCCC1)C2`, the viability is 99%.
Turning to `Nc1nc2n(n1)C(c1cccc(Br)c1)CC(c1ccccc1)N2` (stereo not given), the viability is 88.8%.

These data come from PubChem BioAssay.
